The values below come from ChEMBL document CHEMBL4041524, “Synthesis and Characterization of a Novel γ-Aminobutyric Acid Type A (GABAA) Receptor Ligand That Combines Outstanding Metabolic Stability, Pharmacokinetics, and Anxiolytic Efficacy” (J Med Chem, 2016).

The structures appear in SMILES notation. pEC50: −log10 of the molar value.

The target in data set [1] is T1, GABA-A receptor; alpha-3/beta-3/gamma-2 (Homo sapiens, UniProt P18507+P28472+P34903).
T1 sequence (P18507 whole entry): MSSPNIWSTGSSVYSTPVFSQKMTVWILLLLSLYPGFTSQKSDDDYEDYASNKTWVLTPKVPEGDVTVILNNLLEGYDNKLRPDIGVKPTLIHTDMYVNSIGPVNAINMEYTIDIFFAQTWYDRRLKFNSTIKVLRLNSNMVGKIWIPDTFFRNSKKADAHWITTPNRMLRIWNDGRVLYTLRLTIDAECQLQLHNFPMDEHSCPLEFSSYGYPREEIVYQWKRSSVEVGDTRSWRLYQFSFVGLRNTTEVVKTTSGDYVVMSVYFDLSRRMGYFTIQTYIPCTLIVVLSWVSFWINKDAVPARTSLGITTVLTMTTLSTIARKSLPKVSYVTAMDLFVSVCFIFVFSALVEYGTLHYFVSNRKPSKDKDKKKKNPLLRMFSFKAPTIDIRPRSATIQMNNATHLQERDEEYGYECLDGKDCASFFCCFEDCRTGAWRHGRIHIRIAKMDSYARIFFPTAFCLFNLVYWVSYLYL
T1 sequence (P28472 whole entry): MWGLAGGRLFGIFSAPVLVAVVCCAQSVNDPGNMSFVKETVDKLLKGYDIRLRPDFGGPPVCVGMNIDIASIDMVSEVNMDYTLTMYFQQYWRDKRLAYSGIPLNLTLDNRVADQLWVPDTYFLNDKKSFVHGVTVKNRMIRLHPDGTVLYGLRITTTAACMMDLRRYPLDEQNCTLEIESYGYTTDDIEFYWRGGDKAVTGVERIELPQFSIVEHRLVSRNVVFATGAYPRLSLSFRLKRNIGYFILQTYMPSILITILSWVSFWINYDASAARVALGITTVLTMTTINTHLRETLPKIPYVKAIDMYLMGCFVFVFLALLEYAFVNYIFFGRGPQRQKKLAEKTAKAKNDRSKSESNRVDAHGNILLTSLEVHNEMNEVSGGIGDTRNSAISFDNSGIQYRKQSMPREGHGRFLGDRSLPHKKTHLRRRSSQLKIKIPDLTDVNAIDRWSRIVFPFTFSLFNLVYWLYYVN
T1 sequence (P34903 whole entry): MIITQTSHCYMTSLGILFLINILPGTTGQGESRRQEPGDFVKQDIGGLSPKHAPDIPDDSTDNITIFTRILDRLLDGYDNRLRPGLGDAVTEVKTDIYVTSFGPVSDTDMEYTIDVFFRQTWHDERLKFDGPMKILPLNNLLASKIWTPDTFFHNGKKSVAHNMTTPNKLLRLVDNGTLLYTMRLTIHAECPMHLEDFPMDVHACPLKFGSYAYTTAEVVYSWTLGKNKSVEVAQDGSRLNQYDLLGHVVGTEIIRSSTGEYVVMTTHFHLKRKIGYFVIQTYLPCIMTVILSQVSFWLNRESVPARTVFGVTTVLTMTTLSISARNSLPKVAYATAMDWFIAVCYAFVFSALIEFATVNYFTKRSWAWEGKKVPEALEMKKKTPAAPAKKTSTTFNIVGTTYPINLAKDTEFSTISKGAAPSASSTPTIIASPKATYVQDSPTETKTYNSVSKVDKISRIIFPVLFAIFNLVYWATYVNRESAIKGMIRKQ
As to the kind of experiment: Binding affinity to human GABAA alpha3beta3gamma2 receptor expressed in HEK293 cells assessed as GABA-induced membrane potential change preincubated for 3 mins followed by addition of GABA measured after 3 mins by FLIPR assay. In kind it is cell-based. The method, boiled down: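 Stably transfected HEK293T cells expressing α1β3γ2 (n = 2) or α3β3γ2 (n = 1) GABAARs. Membrane potential was read as fluorescence changes on a FLIPR Tetra, and EC50 was derived.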

For data set [2], the system named is Liver. As to the kind of experiment: Metabolic stability in human liver microsomes assessed as compound remaining at 4 uM measured after 30 mins in presence of NADPH by LC-MS/MS analysis. In kind it is ADME, microsome. The note with it: 0.5 h. The method, boiled down: (§1)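 Human, mouse or rat liver microsomes were incubated with compound at 4 μM final for 30 min at 37 °C (n = 1). Percent of parent remaining was quantified by LC-MS/MS.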

Data set [3] relates to Liver. As to the kind of experiment: Metabolic stability in mouse liver microsomes assessed as compound remaining at 4 uM measured after 30 mins in presence of NADPH by LC-MS/MS analysis. In kind it is ADME, microsome. The note with it: 0.5 h. The method, boiled down: as §1
Data set [4] concerns Liver. As to the kind of experiment: Metabolic stability in rat liver microsomes assessed as compound remaining at 4 uM measured after 30 mins in presence of NADPH by LC-MS/MS analysis. The data set is classed as ADME, microsome. The note with it: 0.5 h. The method, boiled down:
as §1

Data set [5] deals with T2, GABA-A receptor; alpha-3/beta-3/gamma-2 (Homo sapiens) (UniProt P18507+P28472+P34903). As to the kind of experiment: Modulation of recombinant GABA alpha3beta3gamma2 receptor (unknown origin) expressed in Xenopus laevis oocytes assessed as change in GABA-induced EC(3 to 6) current at 1 uM by two-electrode voltage clamp assay. In kind it is cell-based. The method, boiled down: (§2)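 Xenopus laevis oocytes expressing α1, α2, α3 or α5 β3γ2 GABAARs were recorded by two-electrode voltage clamp. Modulation of the GABA EC3-6 current (taken as 100%) was tested at 100 nM, 1 μM and 10 μM in the same cells. Values are mean ± SEM, n = 3–4.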

Data set [6] concerns the target T2, GABA-A receptor; alpha-3/beta-3/gamma-2 (Homo sapiens). As to the kind of experiment: Modulation of recombinant GABA alpha3beta3gamma2 receptor (unknown origin) expressed in Xenopus laevis oocytes assessed as change in GABA-induced EC(3 to 6) current at 10 uM by two-electrode voltage clamp assay. In kind it is cell-based. The method, boiled down:
as §2

A short description of data set [7]: Volume of distribution at steady state in femoral artery/vein cannulated Sprague-Dawley rat at 1 mg/kg, iv administered […] as single dose by LC-MS/MS analysis. The data set is classed as ADME, organism-based. Particulars: in vivo, read-out: Vdss. The method, boiled down:
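Male Sprague-Dawley rats (n = 3 per time point) were dosed i.v. at 1 mg/kg. Plasma concentrations were measured at set time points, and Vdss was taken from the plasma concentration–time profile.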

Data set [8] in a line: Half life in femoral artery/vein cannulated Sprague-Dawley rat at 1 mg/kg, iv administered […] as single dose by LC-MS/MS analysis. In kind it is ADME, organism-based. The note with it: in vivo. The method, boiled down: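 Male Sprague-Dawley rats (n = 3 per time point) were dosed 1 mg/kg i.v. or 10 mg/kg i.p. Plasma concentrations were measured at set time points. Clearance, Vdss and T½ came from the i.v. arm, and AUC, Cmax and Tmax from the i.p. arm.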

A short description of data set [9]: Ratio of unbound concentration in Sprague-Dawley rat brain to plasma at 10 mg/kg, ip measured after 4 hrs. The data set is classed as ADME, organism-based. The method, boiled down:
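Rats were given 10 mg/kg i.p. (n = 3), and total plasma and brain concentrations were measured at 4 h. Unbound concentrations were calculated as Fu × total concentration, and Kp,uu = Cu,brain/Cu,plasma.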

For data set [10], the target named is GABA-A receptor; alpha-1/beta-3/gamma-2 (Homo sapiens) (UniProt P14867+P18507+P28472). As to the kind of experiment: Modulation of recombinant GABA alpha1beta3gamma2 receptor (unknown origin) expressed in Xenopus laevis oocytes assessed as change in GABA-induced EC(3 to 6) current by two-electrode voltage clamp assay. In kind it is cell-based. The method, boiled down: as §2

Data set [11] deals with GABA-A receptor; alpha-2/beta-3/gamma-2 (Homo sapiens) (UniProt P18507+P28472+P47869). As to the kind of experiment: Modulation of recombinant GABA alpha2beta3gamma2 receptor (unknown origin) expressed in Xenopus laevis oocytes assessed as change in GABA-induced EC(3 to 6) current by two-electrode voltage clamp assay. The data set is classed as cell-based. The method, boiled down:
as §2

Consider `C#Cc1ccc2c(c1)C(c1ccccn1)=NCc1c(-c3cnco3)ncn1-2`, for which, in data set [1], the pEC50 is 6.03. Moreover, the figures for the Stability in the data set with Liver [2], with Liver [3] and with Liver [4] were 91%, 90% and 90%, respectively. Further, the Activity in data set [5] is 188%; in data set [6], 332%; in data set [10] it was “Dose-dependent effect”; in [11] it was “Dose-dependent effect”. Moreover, the Vd in data set [7] stood at 1.4 L/kg. Also, the half-life in data set [8] is 1.4 h. Besides, the “K(p,uu,brain)” value in data set [9] amounted to 0.66.
